System: Mus musculus
Test: Sedative activity in Swiss mouse assessed as reduction of locomotor activity at 10 umol/kg, ip after 40 mins
Format: organism-based
Settings: in vivo; call rule not given here
Outline: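 Mice received a single screening dose intraperitoneally. Motor activity was counted over the 40 min after injection and expressed as movements per minute. An untreated control group and a midazolam reference group (2 mg/kg) were run alongside. Data are given as means ± SEM, and significance was tested against control.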

`Cc1ccc(N2C(=O)c3cnc4c(c(C)nn4C)c3C2=O)cc1` was tested. Which Activity did it give?
Its Activity is “Not Active”.

Which Activity does the source give for `Cc1nn(C)c2ncc3c(c12)C(=O)N(c1ccc(C(=O)O)cc1)C3=O` here?
Its Activity is “Not Active”.

Which Activity does the source give for `Cc1nn(-c2ccccc2)c2ncc3c(c12)C(=O)N(c1ccc([N+](=O)[O-])cc1)C3=O` here?
Its Activity is “Active”.

Which Activity does the source give for `Cc1nn(-c2ccccc2)c2ncc3c(c12)C(=O)N(c1ccc(C(=O)O)cc1)C3=O` here?
Its Activity is “Not Active”.

For `Cc1nn(C)c2ncc3c(c12)C(=O)N(c1ccccc1)C3=O`, which Activity is on record?
Its Activity is “Not Active”.

Which Activity does the source give for `Cc1nn(-c2ccccc2)c2ncc3c(c12)C(=O)N(c1ccc(Cl)cc1)C3=O` here?
Its Activity is “Not Active”.

With `Cc1ccc(N2C(=O)c3cnc4c(c(C)nn4-c4ccccc4)c3C2=O)cc1` as the compound, how does the Activity read?
The Activity was “Not Active”.

For `COc1ccc(N2C(=O)c3cnc4c(c(C)nn4-c4ccccc4)c3C2=O)cc1`, which Activity is on record?
Its Activity is “Active”.

`Cc1nn(-c2ccccc2)c2ncc3c(c12)C(=O)N(c1ccccc1)C3=O` was tested. Which Activity did it give?
The Activity was “Not Active”.

How did the Activity turn out when `Cc1nn(C)c2ncc3c(c12)C(=O)N(c1ccc([N+](=O)[O-])cc1)C3=O` was run?
The Activity was “Not Active”.

`Cc1nn(C)c2ncc3c(c12)C(=O)N(c1ccc(Cl)cc1)C3=O` was tested. Which Activity did it give?
Its Activity is “Not Active”.

How did the Activity turn out when `COc1ccc(N2C(=O)c3cnc4c(c(C)nn4C)c3C2=O)cc1` was run?
The Activity was “Not Active”.
